Source: ChEMBL document CHEMBL2346557 (Bioorg Med Chem, 2013)
Activity calls are given as the source filed them. The calls are words filed in the database; no cut-off is given here.

Assays:
[1] = system: C2C12; assay: Cytotoxicity against mouse C2C12 cells assessed as cell viability at 0.01 to 100 ug/mL after 24 hrs by MTT assay; assay type: cell-based; details: c2c12, 24 h
Summary of the method: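 MTT viability run on C2C12 cells grown and treated alongside the NF-κB reporter plates, with drug at 0.01–100 µg/ml and DMSO vehicle. Viability is expressed as percent of untreated cells. A one-way repeated-measures ANOVA tested for a concentration effect.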

[2] = molecular target: T1, Glucocorticoid receptor (Mus musculus) (UniProt P06537); assay: Induction of glucocorticoid receptor nuclear translocation in mouse C2C12 cells at 1 x 10^-5 to 1.69 x 10^-10 M by chemiluminescence assay relative to control; assay type: cell-based
T1 sequence (whole entry): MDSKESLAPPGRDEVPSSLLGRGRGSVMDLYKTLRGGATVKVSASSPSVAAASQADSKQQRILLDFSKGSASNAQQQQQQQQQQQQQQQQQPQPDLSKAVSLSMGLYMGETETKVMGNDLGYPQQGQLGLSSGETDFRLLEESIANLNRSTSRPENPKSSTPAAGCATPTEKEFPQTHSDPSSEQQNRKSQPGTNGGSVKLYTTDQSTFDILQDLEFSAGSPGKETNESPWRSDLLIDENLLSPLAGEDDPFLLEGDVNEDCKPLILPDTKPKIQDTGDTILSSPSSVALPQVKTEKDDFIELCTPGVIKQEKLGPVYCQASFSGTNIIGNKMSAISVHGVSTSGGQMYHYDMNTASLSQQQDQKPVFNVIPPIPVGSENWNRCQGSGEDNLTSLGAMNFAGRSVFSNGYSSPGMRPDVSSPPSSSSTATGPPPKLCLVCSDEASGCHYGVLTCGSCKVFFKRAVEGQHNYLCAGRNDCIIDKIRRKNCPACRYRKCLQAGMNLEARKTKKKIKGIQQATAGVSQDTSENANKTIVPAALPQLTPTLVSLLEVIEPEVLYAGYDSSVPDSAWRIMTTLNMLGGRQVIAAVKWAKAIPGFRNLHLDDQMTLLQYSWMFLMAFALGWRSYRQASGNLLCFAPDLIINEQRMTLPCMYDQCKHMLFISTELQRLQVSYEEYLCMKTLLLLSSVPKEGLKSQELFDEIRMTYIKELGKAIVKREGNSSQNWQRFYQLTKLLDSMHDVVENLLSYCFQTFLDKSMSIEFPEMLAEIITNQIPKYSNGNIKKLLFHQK
Summary of the method: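 GR nuclear translocation measured by DiscoveRx in PathHunter cells using enzyme-fragment complementation. ProLink-tagged GR recruits a nuclear steroid receptor co-activator peptide fused to the enzyme acceptor, giving a chemiluminescent signal.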

[3] = Inhibition of TNFalpha-induced NFkappaB activation in mouse C2C12 cells incubated for 24 hrs prior to TNFalpha induction measured after 24 hrs by luciferase reporter gene assay; assay type: cell-based
Summary of the method: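 C2C12 myoblasts in growth medium and myotubes in differentiating medium, each stably carrying an NF-κB response element–luciferase reporter. Cells were washed, lysed and luciferase read; TNF-α alone was set as 100%. IC50 was calculated. SD shown.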

[4] = molecular target: T2, Glucocorticoid receptor (Homo sapiens) (UniProt P04150); assay: Transactivation of glucocorticoid receptor in HEK293 cells co-transfected with GRE assessed as induction of GRE-dependent gene expression at 100 ug/ml after 6 hrs by luciferase reporter gene assay; assay type: cell-based
T2 sequence (whole entry): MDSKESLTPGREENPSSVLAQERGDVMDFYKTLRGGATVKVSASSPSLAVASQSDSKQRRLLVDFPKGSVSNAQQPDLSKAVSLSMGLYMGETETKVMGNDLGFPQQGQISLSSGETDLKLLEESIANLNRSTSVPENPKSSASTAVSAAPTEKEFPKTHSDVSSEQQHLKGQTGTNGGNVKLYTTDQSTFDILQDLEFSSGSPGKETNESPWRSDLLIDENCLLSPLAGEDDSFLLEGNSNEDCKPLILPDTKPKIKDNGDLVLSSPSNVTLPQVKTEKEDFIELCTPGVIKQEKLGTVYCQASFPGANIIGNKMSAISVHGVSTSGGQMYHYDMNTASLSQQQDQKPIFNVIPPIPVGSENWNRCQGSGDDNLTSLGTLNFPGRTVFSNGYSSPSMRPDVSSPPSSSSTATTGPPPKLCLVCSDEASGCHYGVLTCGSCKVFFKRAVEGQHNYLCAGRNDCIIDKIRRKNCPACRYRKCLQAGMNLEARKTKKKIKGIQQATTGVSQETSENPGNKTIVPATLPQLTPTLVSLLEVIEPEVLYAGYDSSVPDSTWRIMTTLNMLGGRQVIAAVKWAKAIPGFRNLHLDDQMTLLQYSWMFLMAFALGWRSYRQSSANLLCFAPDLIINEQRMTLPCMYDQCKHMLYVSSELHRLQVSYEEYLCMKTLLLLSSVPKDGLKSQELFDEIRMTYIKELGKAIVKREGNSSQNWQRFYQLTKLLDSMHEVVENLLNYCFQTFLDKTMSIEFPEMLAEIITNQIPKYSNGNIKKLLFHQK
Summary of the method: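 HEK-293 cells stably transfected with a GRE-driven luciferase reporter were exposed to drug at 0.01–100 μg/ml for 6 h. Cells were washed with PBS and lysed, and luciferase activity was measured by luminometer.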

[5] = Tmax in CD1 mouse at 10 mg/kg, iv; assay type: ADME, organism-based; design: dose 10 mg/kg, route intravenous; details: in vivo
Summary of the method: (§1)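 CD1 mice (n = 3 per compound) given 10 mg/kg as a single tail-vein injection in a pH 7.0 solution of 10% ethanol plus PEG400 (some compounds also with 10% DMSO). Blood was sampled at 0, 5, 15 and 30 min and 1, 2, 4, 8 and 24 h. Parameters were derived from the plasma concentration–time profiles.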

[6] = system: Liver microsomes; assay: Metabolic stability in rat liver microsomes at 2 uM measured at 1 hr; assay type: ADME, Microsome
Summary of the method: (§2)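 Liver microsomes (human, or male monkey, dog, rat or mouse) at 0.5 mg/mL final with 2 µM compound, 5 mM MgCl2 and 5 mM PBS. The reaction was started with 1 mM NADPH and run at 37 °C. Verapamil was the positive control; water replaced NADPH in the negative control. Read-out was percent parent remaining at 1 h.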

[7] = system: Mus musculus; assay: Total unbound Cmax in CD1 mouse at 50 mg/kg, po; assay type: ADME, organism-based; design: dose 50 mg/kg, route oral; details: in vivo
[8] = Metabolic stability in dog liver microsomes assessed as compound remaining at 2 uM measured at 1 hr; assay type: ADME, Canis lupus familiaris, Microsome; details: read-out: Stability; summary of the method: as §2
[9] = Metabolic stability in monkey liver microsomes assessed as compound remaining at 2 uM measured at 1 hr; assay type: ADME, Macaca mulatta, Microsome; details: rhesus monkey, read-out: Stability; summary of the method: as §2
[10] = system: Mus musculus; assay: Total unbound AUC (0 to infinity) in CD1 mouse at 50 mg/kg, po; assay type: ADME, organism-based; design: dose 50 mg/kg, route oral; details: in vivo
[11] = AUClast in CD1 mouse at 50 mg/kg, po; assay type: ADME, organism-based; design: time 0 - last, dose 50 mg/kg, route oral; details: plasma
Summary of the method: (§3)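 CD1 mice (n = 3 per compound) were dosed orally at 50 mg/kg as an aqueous emulsion in 30% Labrafil. Blood was drawn at 0, 5, 15 and 30 min and 1, 2, 4, 8 and 24 h. Bioavailability and other parameters were calculated from the plasma profiles and compared against the intravenous arm.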

[12] = Metabolic stability in human liver microsomes assessed as compound remaining at 2 uM measured at 1 hr; assay type: ADME, Microsome; details: read-out: Stability; summary of the method: as §2
[13] = system: Mus musculus; assay: Total unbound Cmax in CD1 mouse at 10 mg/kg, iv; assay type: ADME, organism-based; design: dose 10 mg/kg, route intravenous; details: in vivo
[14] = Metabolic stability in mouse liver microsomes assessed as compound remaining at 2 uM measured at 1 hr; assay type: ADME, Microsome; details: read-out: Stability; summary of the method: as §2
[15] = AUClast in CD1 mouse at 10 mg/kg, iv; assay type: ADME, organism-based; design: time 0 - last, dose 10 mg/kg, route intravenous; details: plasma; summary of the method: as §1
[16] = Mean residence time in CD1 mouse at 10 mg/kg, iv; assay type: ADME, organism-based; design: dose 10 mg/kg, route intravenous; details: in vivo; summary of the method: as §1
[17] = system: Mus musculus; assay: Oral bioavailability in CD1 mouse at 50 mg/kg; assay type: ADME, organism-based; details: in vivo; summary of the method: as §3
[18] = Clearance in CD1 mouse at 10 mg/kg, iv; assay type: ADME, organism-based; design: dose 10 mg/kg, route intravenous; details: in vivo; summary of the method: as §1
[19] = Tmax in CD1 mouse at 50 mg/kg, po; assay type: ADME, organism-based; design: dose 50 mg/kg, route oral; details: in vivo; summary of the method: as §3
[20] = Terminal half life in CD1 mouse at 50 mg/kg, po; assay type: ADME, organism-based; design: dose 50 mg/kg, route oral; details: in vivo, read-out: beta t1/2 (converted); summary of the method: as §3
[21] = system: Mus musculus; assay: Total unbound AUC (0 to infinity) in CD1 mouse at 10 mg/kg, iv; assay type: ADME, organism-based; design: dose 10 mg/kg, route intravenous; details: in vivo
[22] = Terminal half life in CD1 mouse at 10 mg/kg, iv; assay type: ADME, organism-based; design: dose 10 mg/kg, route intravenous; details: in vivo, read-out: beta t1/2 (converted); summary of the method: as §1
[23] = Volume of distribution at steady state in CD1 mouse at 10 mg/kg, iv; assay type: ADME, organism-based; design: dose 10 mg/kg, route intravenous; details: in vivo, read-out: Vdss; summary of the method: as §1

Compound | Activity [1] | Activity [2] | EC50 [3] | further results
C[C@H]1C[C@H]2[C@@H]3CCC4=CC(=O)C=C[C@]4(C)C3=CC[C@]2(C)[C@@]1(O)C(=O)CO | Non-toxic | 44.5% |  | 
CC[C@@H]1C[C@H]2[C@@H]3CCC4=CC(=O)C=C[C@]4(C)C3=CC[C@]2(C)[C@H]1C(=O)CO | Toxic | 27% | 89.5 nM | 
C[C@]12CCC(=O)C=C1CC[C@@H]1C2=CC[C@@]2(C)[C@H]1CC[C@]2(O)C(=O)CO |  | 49.2% | 62.9 nM | 
CCCC[C@@H]1C[C@H]2[C@@H]3CCC4=CC(=O)C=C[C@]4(C)C3=CC[C@]2(C)[C@H]1C(=O)CO | Toxic | 6.9% | > 10000 nM | 
C[C@@H]1C[C@H]2[C@@H]3CCC4=CC(=O)CC[C@]4(C)C3=CC[C@]2(C)[C@H]1C(=O)CN1CCN(C)CC1 | Non-toxic | 14.7% | > 10000 nM | 
C[C@]12C=CC(=O)C=C1CC[C@@H]1C2=CC[C@]2(C)C(C(=O)CO)=CC[C@@H]12 |  | 16.7% | 495 nM | 
C[C@]12CCC(=O)C=C1CC[C@@H]1C2=CC[C@@]2(C)[C@H]1CC[C@]2(O)C(=O)CN1CCOCC1 |  | 28.7% | 1740 nM | 
CC(=O)OCC(=O)[C@@]1(O)CC[C@H]2[C@@H]3CCC4=CC(=O)CC[C@]4(C)C3=CC[C@@]21C |  | 51.5% |  | Activity [4]: inactive
CN1CCN(CC(=O)[C@@]2(O)CC[C@H]3[C@@H]4CCC5=CC(=O)CC[C@]5(C)C4=CC[C@@]32C)CC1 |  | 23.5% | 5780 nM | 
C[C@@H]1C[C@H]2[C@@H]3CCC4=CC(=O)C=C[C@]4(C)C3=CC[C@]2(C)[C@H]1C(=O)CO | Non-toxic | 54.2% | 56.4 nM | Tmax [5]: 5 min; Stability [6]: Unstable; fCmax [7]: 10203 ng/mL; remaining at 1 h, 2 µM [8]: ≥ 80%; remaining at 1 h, 2 µM [9]: ≥ 80%; fAUC [10]: 22031 ng·h/mL; AUC(0-t) [11]: 22000 ng·h/mL; Activity [4]: inactive; remaining at 1 h, 2 µM [12]: ≥ 80%; fCmax [13]: 8637 ng/mL; remaining at 1 h, 2 µM [14]: 34%; AUC(0-t) [15]: 3450 ng·h/mL; MRT [16]: 17.3 min; F [17]: 128%; clearance [18]: 48.2 mL/min/kg; Tmax [19]: 60 min; half-life [20]: 39.5 min; fAUC [21]: 3457 ng·h/mL; half-life [22]: 40 min; Vd [23]: 0.874 L/kg
C[C@]12C=CC(=O)C=C1CC[C@@H]1C2=CC[C@@]2(C)[C@H]1CC[C@]2(O)C(=O)CO |  | 57.6% | 129 nM | 
CC(=O)OCC(=O)C1=CC[C@H]2[C@@H]3CCC4=CC(=O)C=C[C@]4(C)C3=CC[C@]12C |  | 15.3% |  | 
C[C@@H]1C[C@H]2[C@@H]3CCC4=CC(=O)CC[C@]4(C)C3=CC[C@]2(C)[C@H]1C(=O)CN1CCOCC1 | Non-toxic | 22.7% | 5240 nM | 
CCCN(CCC)CC(=O)[C@H]1[C@H](C)C[C@H]2[C@@H]3CCC4=CC(=O)CC[C@]4(C)C3=CC[C@@]21C | Non-toxic | 37.7% | 723 nM | 
CC(=O)OCC(=O)[C@H]1[C@H](C)C[C@H]2[C@@H]3CCC4=CC(=O)C=C[C@]4(C)C3=CC[C@@]21C | Non-toxic | 48.8% | 54.1 nM | Activity [4]: inactive
CCCN(CCC)CC(=O)[C@@]1(O)CC[C@H]2[C@@H]3CCC4=CC(=O)CC[C@]4(C)C3=CC[C@@]21C |  | 21.8% |  | 
C[C@@H]1C[C@H]2[C@@H]3CCC4=CC(=O)CC[C@]4(C)C3=CC[C@]2(C)[C@H]1C(=O)CN1CCCC1 | Non-toxic | 19.9% |  | 
CCCC[C@@H]1C[C@H]2[C@@H]3CCC4=CC(=O)CC[C@]4(C)C3=CC[C@]2(C)[C@H]1C(=O)CO | Toxic | 8.5% | > 10000 nM | 
C[C@]12CCC(=O)C=C1CC[C@@H]1C2=CC[C@@]2(C)[C@H]1CC[C@]2(O)C(=O)CN1CCCC1 |  | 24.7% | 1850 nM | 
